The values that follow come from ChEMBL document CHEMBL4052588, “Design of a Biased Potent Small Molecule Inhibitor of the Bromodomain and PHD Finger-Containing (BRPF) Proteins Suitable for Cellular and in Vivo Studies” (J Med Chem, 2017).

The test system of data set [1] is ASPC1. Put plainly: Growth inhibition of human AsPC1 cells after 72 hrs. The data set is classed as functional. As to conditions: ASPC1, 72 h.
The test system of data set [2] is NOMO-1. Put plainly: Growth inhibition of human NOMO1 cells after 72 hrs. It counts as functional. As to conditions: NOMO-1, 72 h.
Data set [3] concerns AGS. In words: Growth inhibition of human AGS cells after 72 hrs. The data set is classed as functional.
For data set [4], the system named is HuP-T4. Put plainly: Growth inhibition of human HUPT4 cells after 72 hrs. As to conditions: HuP-T4, 72 h. The data set is classed as functional.
Data set [5] addresses T1, Bromodomain-containing protein 1 (Homo sapiens, UniProt O95696).
T1 sequence (O95696 whole entry): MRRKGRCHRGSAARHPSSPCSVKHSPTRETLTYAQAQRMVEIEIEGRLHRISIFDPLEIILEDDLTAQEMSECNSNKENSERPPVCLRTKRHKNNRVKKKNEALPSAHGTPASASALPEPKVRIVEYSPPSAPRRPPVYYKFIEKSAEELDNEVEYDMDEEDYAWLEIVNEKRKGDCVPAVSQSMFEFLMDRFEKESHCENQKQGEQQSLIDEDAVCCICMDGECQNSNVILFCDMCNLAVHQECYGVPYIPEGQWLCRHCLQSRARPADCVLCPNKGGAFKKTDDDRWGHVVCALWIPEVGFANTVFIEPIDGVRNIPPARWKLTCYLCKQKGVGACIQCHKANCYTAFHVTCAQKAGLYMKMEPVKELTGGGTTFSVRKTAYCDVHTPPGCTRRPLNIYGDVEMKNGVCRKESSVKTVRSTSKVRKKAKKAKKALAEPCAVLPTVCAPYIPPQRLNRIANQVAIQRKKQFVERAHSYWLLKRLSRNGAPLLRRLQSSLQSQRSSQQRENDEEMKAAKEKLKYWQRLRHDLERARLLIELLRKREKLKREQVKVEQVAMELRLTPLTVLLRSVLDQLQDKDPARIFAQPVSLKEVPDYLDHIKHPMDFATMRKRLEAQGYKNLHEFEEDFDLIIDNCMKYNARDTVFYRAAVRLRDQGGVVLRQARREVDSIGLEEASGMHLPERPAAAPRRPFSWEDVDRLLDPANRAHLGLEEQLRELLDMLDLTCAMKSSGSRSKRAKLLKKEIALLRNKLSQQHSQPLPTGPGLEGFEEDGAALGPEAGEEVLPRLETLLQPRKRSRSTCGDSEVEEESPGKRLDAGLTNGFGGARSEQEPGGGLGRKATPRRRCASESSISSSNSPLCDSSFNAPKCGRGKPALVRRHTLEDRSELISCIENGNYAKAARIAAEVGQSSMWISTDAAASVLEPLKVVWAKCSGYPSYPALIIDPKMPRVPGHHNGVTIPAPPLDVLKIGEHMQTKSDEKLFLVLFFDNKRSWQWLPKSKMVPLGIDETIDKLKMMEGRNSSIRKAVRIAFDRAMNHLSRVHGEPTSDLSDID
In words: Binding affinity to human BRPF2 by isothermal titration calorimetry. In general terms: ITC needs no label: the signal is the heat of the interaction.

For data set [6], the target named is Bromodomain-containing protein 4 (Homo sapiens, UniProt O60885).
The test system of data set [7] is MV4-11. In words: Growth inhibition of human MV4-11 cells after 72 hrs. It counts as functional. As to conditions: MV4-11, 72 h.
Data set [8] has as its target T1, Bromodomain-containing protein 1. In words: Inhibition of human His tagged BRPF2 incubated for 30 mins followed by addition of biotinylated peptide and further incubation for 30 mins measured by AlphaScreen assay.
Data set [9] relates to SK-CO-1. Put plainly: Growth inhibition of human SKCO1 cells after 72 hrs. It counts as functional. As to conditions: SK-CO-1, 72 h.
The subject of data set [10] is SW948. Put plainly: Growth inhibition of human SW948 cells after 72 hrs. It counts as functional. The settings on record: SW948, 72 h.
The target in data set [11] is Bromodomain-containing protein 7 (Homo sapiens, UniProt Q9NPI1). In words: Inhibition of human BRD7 expressed in Escherichia coli BL21 after 1 hr by BROMOscan assay.
Bromodomain-containing protein 7, sequence (Q9NPI1 whole entry): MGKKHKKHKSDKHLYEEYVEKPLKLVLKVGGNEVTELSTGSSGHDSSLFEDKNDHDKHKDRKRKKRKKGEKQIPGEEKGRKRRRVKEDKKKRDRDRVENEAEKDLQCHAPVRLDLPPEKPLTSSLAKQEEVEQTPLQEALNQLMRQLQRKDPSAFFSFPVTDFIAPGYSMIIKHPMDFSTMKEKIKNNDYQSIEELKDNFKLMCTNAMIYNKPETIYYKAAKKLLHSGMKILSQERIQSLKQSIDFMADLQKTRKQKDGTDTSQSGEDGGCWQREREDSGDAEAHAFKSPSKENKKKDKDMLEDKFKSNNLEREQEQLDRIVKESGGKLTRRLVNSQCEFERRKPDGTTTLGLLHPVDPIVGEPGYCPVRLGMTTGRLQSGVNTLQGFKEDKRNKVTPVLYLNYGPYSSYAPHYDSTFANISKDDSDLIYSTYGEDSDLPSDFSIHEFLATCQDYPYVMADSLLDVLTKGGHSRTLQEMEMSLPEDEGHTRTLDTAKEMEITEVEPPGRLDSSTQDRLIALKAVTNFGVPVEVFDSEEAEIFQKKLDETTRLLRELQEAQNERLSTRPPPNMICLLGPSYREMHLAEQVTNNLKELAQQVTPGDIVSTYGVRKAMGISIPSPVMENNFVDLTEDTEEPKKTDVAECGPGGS
The nature of data set [12]: Growth inhibition of human Panc 02.03 cells after 72 hrs. The settings on record: Panc 02.03, 72 h. The data set is classed as functional.
The nature of data set [13]: Clearance in CD-1 mouse blood at 1 mg/kg, iv administered as bolus. The data set is classed as ADME, organism-based. As to conditions: whole blood. In short, it runs like this: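 Female CD-1 mice (n = 3), single dosing: intravenous 1.0 mg/kg, or oral 3.0 mg/kg given as a suspension. Blood levels were followed over time to derive clearance, volume of distribution, elimination half-life, Cmax, Tmax, AUC0−∞, oral bioavailability and fraction absorbed.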

For data set [14], the system named is IM-9. Put plainly: Growth inhibition of human IM9 cells after 72 hrs. The data set is classed as functional. As to conditions: IM-9, 72 h.
The test system of data set [15] is NUGC-4. In words: Growth inhibition of human NUGC4 cells after 72 hrs. It counts as functional. As to conditions: NUGC-4, 72 h.
Data set [16] concerns the target T2, Peregrin (Homo sapiens) (UniProt P55201).
T2 sequence (whole entry): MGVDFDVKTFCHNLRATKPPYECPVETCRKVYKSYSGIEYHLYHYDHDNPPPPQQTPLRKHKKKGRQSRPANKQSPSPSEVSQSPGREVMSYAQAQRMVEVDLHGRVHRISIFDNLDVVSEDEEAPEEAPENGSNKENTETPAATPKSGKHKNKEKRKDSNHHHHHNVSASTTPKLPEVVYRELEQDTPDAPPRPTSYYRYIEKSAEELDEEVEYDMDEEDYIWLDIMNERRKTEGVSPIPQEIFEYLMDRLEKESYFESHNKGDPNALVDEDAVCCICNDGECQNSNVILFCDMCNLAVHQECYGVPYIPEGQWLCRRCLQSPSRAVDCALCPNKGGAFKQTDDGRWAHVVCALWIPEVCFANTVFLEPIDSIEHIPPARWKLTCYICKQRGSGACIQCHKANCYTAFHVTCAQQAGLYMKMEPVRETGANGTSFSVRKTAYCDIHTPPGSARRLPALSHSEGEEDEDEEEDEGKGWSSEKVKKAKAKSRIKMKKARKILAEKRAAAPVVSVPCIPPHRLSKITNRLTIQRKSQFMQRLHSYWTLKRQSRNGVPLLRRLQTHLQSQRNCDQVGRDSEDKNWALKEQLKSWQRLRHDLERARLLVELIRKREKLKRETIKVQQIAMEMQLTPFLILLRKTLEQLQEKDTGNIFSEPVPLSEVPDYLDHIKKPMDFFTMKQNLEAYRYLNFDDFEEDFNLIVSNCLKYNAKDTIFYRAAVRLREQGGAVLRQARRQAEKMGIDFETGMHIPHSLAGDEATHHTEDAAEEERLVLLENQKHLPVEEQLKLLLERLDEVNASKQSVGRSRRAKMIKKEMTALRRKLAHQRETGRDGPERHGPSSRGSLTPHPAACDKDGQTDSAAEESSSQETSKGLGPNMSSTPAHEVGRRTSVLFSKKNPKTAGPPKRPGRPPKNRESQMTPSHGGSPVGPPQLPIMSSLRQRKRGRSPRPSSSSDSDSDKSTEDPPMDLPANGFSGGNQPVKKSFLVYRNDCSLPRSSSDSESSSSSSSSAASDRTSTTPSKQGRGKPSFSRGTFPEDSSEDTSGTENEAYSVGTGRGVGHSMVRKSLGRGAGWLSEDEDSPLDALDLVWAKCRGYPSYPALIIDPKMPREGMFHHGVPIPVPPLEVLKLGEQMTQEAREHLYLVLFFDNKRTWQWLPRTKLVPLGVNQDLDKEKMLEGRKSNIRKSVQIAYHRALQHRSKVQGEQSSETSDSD

In general, GI50 refers to the concentration that inhibits growth by half. Read a low GI50 as greater sensitivity of the cells. What is called Kd is a measure of binding affinity in units of concentration. High values mean a looser complex, low ones a tighter complex. As usually defined, the ΔTm is the change in melting temperature against a reference sample. In general, IC50 refers to the concentration needed to halve the response being measured. Low readings indicate inhibition by little substance, high ones a need for much substance. What is called clearance is the rate of elimination divided by the concentration. Low values mean inefficient removal, high ones efficient removal. Turning to `Cc1cc2cc(NS(=O)(=O)c3ccc(C#N)cc3)ccc2n(C)c1=O`, the GI50 was 1000 to 10000 nM in data set [1]; 4600 nM in data set [2]; 1000 to 10000 nM in data set [3]; 1000 to 10000 nM in data set [4]; 9900 nM in [7]; 1000 to 10000 nM in data set [9]. For the same compound, the concentration for 50% growth inhibition (GI50) in [10], in [12], in data set [14] and in data set [15] was 1000 to 10000 nM throughout. The compound also came in with a dissociation constant (Kd) in [5] of 210 nM. Moreover, the thermal shift (ΔTm) in [6] is 0.95 °C. Further, the 50% inhibitory concentration (IC50) in [8] was found to be 760 nM; in data set [11] it was 82 nM. This compound displayed a clearance in data set [13] of 4 mL/min/kg.
Turning to `Cn1c(=O)ccc2cc(NS(=O)(=O)c3ccc(C#N)c(Cl)c3)ccc21`, the ΔTm in data set [16] is 4.3 °C.
Consider `Cc1cc(C#N)ccc1S(=O)(=O)Nc1ccc2c(ccc(=O)n2C)c1`, for which the ΔTm was determined as 0.4 °C in data set [6] and 6.5 °C in [16].
As for `CCc1cc2cc(NS(=O)(=O)c3ccc(C#N)cc3)ccc2n(CC)c1=O`, the IC50 in data set [11] was greater than 100000 nM.
